Test results from ChEMBL document CHEMBL1124330, “2-O-alkyltyrosine derivatives of 1-deamino-arginine-vasopressin: highly specific and potent antidiuretic agonists” (J Med Chem, 1989).
Where a SMILES comes first, the peptide text is derived from it.

Experiments:
Rattus norvegicus [1] = species on record: Rattus norvegicus; assay: In vitro anti-oxytocic activity on isolated estrogen treated rat uteri without Mg+2; type: functional; conditions: read-out: pA2 (converted)
Method in brief: (§1)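 Uteri isolated from estrogen-treated female rats, suspended in medium containing either no Mg2+ or 0.5 mM Mg2+. Agonism estimated by the Holton method. Antagonistic pA2 values determined as described by Schild.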

Rattus norvegicus [2] = species on record: Rattus norvegicus; assay: In vitro anti-oxytocic activity on isolated estrogen treated rat uteri with 0.5 mM Mg+2; type: functional; conditions: read-out: pA2 (converted); method in brief: as §1
Rattus norvegicus [3] = species on record: Rattus norvegicus; assay: Anti vasopressor activity was determined; type: functional, organism-based; conditions: read-out: pA2 (converted)
Method in brief: (§2)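 Vasopressor assay in urethane-anesthetized, phenoxybenzamine-treated rats, given by intravenous injection. Effective dose in nmol/kg is the antagonist dose that cuts the response to 2x units of agonist down to the response to 1x unit given before antagonist. USP posterior pituitary reference standard.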

Rattus norvegicus [4] = species on record: Rattus norvegicus; assay: Compound was tested for its antidiuretic activity; type: functional, Urine
Rattus norvegicus [5] = assay: Dose that reduces the response seen with 2x units of agonist to equal the response seen with 1x unit of agonist administered before antagonist; type: functional; method in brief: as §2
[6] = Ratio of antidiuretic to vasopressor agonistic activity; type: functional, Urine
Method in brief: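 Quotient of antidiuretic to vasopressor agonist potency. Each potency was measured by intravenous injection against the USP posterior pituitary standard: antidiuresis in ethanol-anesthetized, water-loaded rats, and pressor response in phenoxybenzamine-treated, urethane-anesthetized rats.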

Rattus norvegicus [7] = species on record: Rattus norvegicus; assay: Binding affinity was determined; type: functional, organism-based; conditions: read-out: pA2 (converted)
Rattus norvegicus [8] = species on record: Rattus norvegicus; assay: In vitro anti-oxytocic activity on isolated estrogen treated rat uteri with Mg+2; type: functional; conditions: read-out: pA2 (converted); method in brief: as §1
Rattus norvegicus [9] = species on record: Rattus norvegicus; assay: In vitro anti-oxytocic activity on isolated estrogen treated rat uteri without Mg+2; Agonist; type: functional; method in brief: as §1
Rattus norvegicus [10] = species on record: Rattus norvegicus; assay: In vitro anti-oxytocic activity on isolated estrogen treated rat uteri with 0.5 mM Mg+2; Agonist; type: functional; method in brief: as §1
Rattus norvegicus [11] = species on record: Rattus norvegicus; assay: In vitro oxytocic activity on isolated estrogen treated rat uteri with 0.5 mM Mg+2

Structure (SMILES) | Kb (Rattus norvegicus [1]) [µM] | Kb (Rattus norvegicus [2]) [µM] | Activity (Rattus norvegicus [4]) [units/mg] | ED (Rattus norvegicus [5]) [nM/kg] | Kb (Rattus norvegicus [7]) [µM] | further results
COc1ccc(C[C@@H]2NC(=O)CCSSC[C@@H](C(=O)N3CCC[C@H]3C(=O)N[C@H](CCCN=C(N)N)C(=O)NCC(N)=O)NC(=O)[C@H](CC(N)=O)NC(=O)[C@H](CCC(N)=O)NC(=O)[C@H](Cc3ccccc3)NC2=O)cc1 [listing 1 of 2 here] | 0.0117 | 0.0398 |  |  |  | Kb (Rattus norvegicus [3]): 0.107 µM
COc1ccc(C[C@@H]2NC(=O)CCSSC[C@@H](C(=O)N3CCC[C@H]3C(=O)N[C@H](CCCN=C(N)N)C(=O)NCC(N)=O)NC(=O)[C@H](CC(N)=O)NC(=O)[C@H](CCC(N)=O)NC(=O)[C@H](Cc3ccccc3)NC2=O)cc1 [listing 2 of 2 here] |  |  | 236 | 9.8 |  | 
COc1ccc(C[C@@H]2NC(=O)CCSSC[C@@H](C(=O)N3CCC[C@H]3C(=O)N[C@@H](CCCN=C(N)N)C(=O)NCC(N)=O)NC(=O)[C@H](CC(N)=O)NC(=O)[C@H](CCC(N)=O)NC(=O)[C@H](Cc3ccccc3)NC2=O)cc1 |  |  | 830 |  |  | Ratio [6]: 202
CCOc1ccc(C[C@@H]2NC(=O)CCSSC[C@@H](C(=O)N3CCC[C@H]3C(=O)N[C@H](CCCN=C(N)N)C(=O)NCC(N)=O)NC(=O)[C@H](CC(N)=O)NC(=O)[C@H](CCC(N)=O)NC(=O)[C@H](Cc3ccccc3)NC2=O)cc1 [listing 1 of 2 here] | 0.0525 | 0.0891 |  |  | 0.129 | 
CCOc1ccc(C[C@@H]2NC(=O)CCSSC[C@@H](C(=O)N3CCC[C@H]3C(=O)N[C@H](CCCN=C(N)N)C(=O)NCC(N)=O)NC(=O)[C@H](CC(N)=O)NC(=O)[C@H](CCC(N)=O)NC(=O)[C@H](Cc3ccccc3)NC2=O)cc1 [listing 2 of 2 here] |  |  | 30 | 8.8 |  | 
COc1ccc(C[C@@H]2NC(=O)CCSSC[C@@H](C(=O)N3CCC[C@H]3C(=O)N[C@H](CCCN=C(N)N)C(=O)NCC(N)=O)NC(=O)[C@H](CC(N)=O)NC(=O)[C@H](C(C)C)NC(=O)[C@H](Cc3ccccc3)NC2=O)cc1 [listing 1 of 2 here] | 0.017 | 0.00955 |  |  | 0.0977 | Kb (Rattus norvegicus [8]): 0.00955 µM
COc1ccc(C[C@@H]2NC(=O)CCSSC[C@@H](C(=O)N3CCC[C@H]3C(=O)N[C@H](CCCN=C(N)N)C(=O)NCC(N)=O)NC(=O)[C@H](CC(N)=O)NC(=O)[C@H](C(C)C)NC(=O)[C@H](Cc3ccccc3)NC2=O)cc1 [listing 2 of 2 here] |  |  | 1740 | 8.4 |  | 
CCOc1ccc(C[C@@H]2NC(=O)CCSSC[C@@H](C(=O)N3CCC[C@H]3C(=O)N[C@@H](CCCN=C(N)N)C(=O)NCC(N)=O)NC(=O)[C@H](CC(N)=O)NC(=O)[C@H](CCC(N)=O)NC(=O)[C@H](Cc3ccccc3)NC2=O)cc1 [listing 1 of 2 here] | 0.0427 | 0.0398 |  |  | 0.126 | 
CCOc1ccc(C[C@@H]2NC(=O)CCSSC[C@@H](C(=O)N3CCC[C@H]3C(=O)N[C@@H](CCCN=C(N)N)C(=O)NCC(N)=O)NC(=O)[C@H](CC(N)=O)NC(=O)[C@H](CCC(N)=O)NC(=O)[C@H](Cc3ccccc3)NC2=O)cc1 [listing 2 of 2 here] |  |  | 242 | 11 |  | 
CCOc1ccc(C[C@@H]2NC(=O)CCSSC[C@@H](C(=O)N3CCC[C@H]3C(=O)N[C@H](CCCN=C(N)N)C(=O)NCC(N)=O)NC(=O)[C@H](CC(N)=O)NC(=O)[C@H](C(C)C)NC(=O)[C@H](Cc3ccccc3)NC2=O)cc1 [listing 1 of 2 here] | 0.0282 | 0.0229 |  |  | 0.0851 | 
CCOc1ccc(C[C@@H]2NC(=O)CCSSC[C@@H](C(=O)N3CCC[C@H]3C(=O)N[C@H](CCCN=C(N)N)C(=O)NCC(N)=O)NC(=O)[C@H](CC(N)=O)NC(=O)[C@H](C(C)C)NC(=O)[C@H](Cc3ccccc3)NC2=O)cc1 [listing 2 of 2 here] |  |  | 132 | 6.3 |  | 
CCOc1ccc(C[C@@H]2NC(=O)CCSSC[C@@H](C(=O)N3CCC[C@H]3C(=O)N[C@@H](CCCN=C(N)N)C(=O)NCC(N)=O)NC(=O)[C@H](CC(N)=O)NC(=O)[C@H](C(C)C)NC(=O)[C@H](Cc3ccccc3)NC2=O)cc1 [listing 1 of 2 here] | 0.0126 | 0.0229 |  |  | 0.0288 | 
CCOc1ccc(C[C@@H]2NC(=O)CCSSC[C@@H](C(=O)N3CCC[C@H]3C(=O)N[C@@H](CCCN=C(N)N)C(=O)NCC(N)=O)NC(=O)[C@H](CC(N)=O)NC(=O)[C@H](C(C)C)NC(=O)[C@H](Cc3ccccc3)NC2=O)cc1 [listing 2 of 2 here] |  |  | 187 | 1.9 |  | 
COc1ccc(C[C@@H]2NC(=O)CCSSC[C@@H](C(=O)N3CCC[C@H]3C(=O)N[C@@H](CCCN=C(N)N)C(=O)NCC(N)=O)NC(=O)[C@H](CC(N)=O)NC(=O)[C@H](C(C)C)NC(=O)[C@H](Cc3ccccc3)NC2=O)cc1 [listing 1 of 2 here] | 0.0117 | 0.0195 |  |  | 0.055 | 
COc1ccc(C[C@@H]2NC(=O)CCSSC[C@@H](C(=O)N3CCC[C@H]3C(=O)N[C@@H](CCCN=C(N)N)C(=O)NCC(N)=O)NC(=O)[C@H](CC(N)=O)NC(=O)[C@H](C(C)C)NC(=O)[C@H](Cc3ccccc3)NC2=O)cc1 [listing 2 of 2 here] |  |  | 789 | 3.7 |  | 
CC(C)[C@@H]1NC(=O)[C@H](Cc2ccccc2)NC(=O)[C@H](Cc2ccc(O)cc2)NC(=O)CCSSC[C@@H](C(=O)N2CCC[C@H]2C(=O)N[C@@H](CCCN=C(N)N)C(=O)NCC(N)=O)NC(=O)[C@H](CC(N)=O)NC1=O (HELM PEPTIDE1{[O=C(CCS[*:3])[*:2]].Y.F.V.N.C.P.R.G.[am]}$PEPTIDE1,PEPTIDE1,1:R3-6:R3$$$V2.0) |  |  | 1150 |  |  | Ratio [6]: 225; agonist potency (Rattus norvegicus [9]): 31 units/mg; agonist potency (Rattus norvegicus [10]): 26 units/mg
CC(C)[C@@H]1NC(=O)[C@H](Cc2ccccc2)NC(=O)[C@H](Cc2ccc(O)cc2)NC(=O)CCSSC[C@@H](C(=O)N2CCC[C@H]2C(=O)N[C@H](CCCNC(=N)N)C(=O)NCC(N)=O)NC(=O)[C@H](CC(N)=O)NC1=O (HELM PEPTIDE1{[O=C(CCS[*:3])[*:2]].Y.F.V.N.C.P.[dR].G.[am]}$PEPTIDE1,PEPTIDE1,1:R3-6:R3$$$V2.0) |  |  | 1230 | 7.2 |  | agonist potency (Rattus norvegicus [9]): 8 units/mg; agonist potency (Rattus norvegicus [10]): 3 units/mg
N=C(N)NCCC[C@@H](NC(=O)[C@@H]1CCCN1C(=O)[C@@H]1CSSCCC(=O)N[C@@H](Cc2ccc(O)cc2)C(=O)N[C@@H](Cc2ccccc2)C(=O)N[C@@H](CCC(N)=O)C(=O)N[C@@H](CC(N)=O)C(=O)N1)C(=O)NCC(N)=O (stereo in doubt; form 1) [DESMOPRESSIN] |  |  | 1740 |  |  | agonist potency (Rattus norvegicus [11]): 167 units/mg; Ratio [6]: 5; agonist potency (Rattus norvegicus [9]): 54 units/mg
N=C(N)NCCC[C@@H](NC(=O)[C@@H]1CCCN1C(=O)[C@@H]1CSSCCC(=O)N[C@@H](Cc2ccc(O)cc2)C(=O)N[C@@H](Cc2ccccc2)C(=O)N[C@@H](CCC(N)=O)C(=O)N[C@@H](CC(N)=O)C(=O)N1)C(=O)NCC(N)=O (stereo in doubt; form 2) [DESMOPRESSIN] |  |  | 1200 |  |  | Ratio [6]: 3037; agonist potency (Rattus norvegicus [9]): 1.5 units/mg; agonist potency (Rattus norvegicus [10]): 2.9 units/mg
